In ChEMBL document CHEMBL4152203, “Antiproliferative hydrogen sulfide releasing evodiamine derivatives and their apoptosis inducing properties” (Eur J Med Chem, 2018):

What was measured:
MCF7 = test: Antiproliferative activity against human MCF7 cells after 72 hrs by MTT assay; type: functional, cell-based; settings: MCF7, 72 h
In short: (§1)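 Cells seeded and pre-incubated 24 h at 37 °C, 5% CO2, then exposed to compounds for 72 h. MTT (5 mg/mL stock) added for 4 h, formazan dissolved in DMSO for 10 min at room temperature, absorbance read at 570 nm. 0.1% DMSO as negative and 5-FU as positive reference. IC50 derived from inhibition ratios; mean ± SD of three independent experiments.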

PBMC = test: Antiproliferative activity against human PBMC cells after 72 hrs by MTT assay; type: cell-based; in short: as §1
SGC-7901 = test: Antiproliferative activity against human SGC7901 cells after 72 hrs by MTT assay; type: functional, cell-based; settings: SGC-7901, 72 h; in short: as §1
Caco-2 = test: Antiproliferative activity against human Caco2 cells after 72 hrs by MTT assay; type: functional, cell-based; settings: Caco-2, 72 h; in short: as §1
HL-60 = test: Antiproliferative activity against human HL60 cells after 72 hrs by MTT assay; type: functional, cell-based; settings: HL-60, 72 h; in short: as §1
Bel-7402 = test: Antiproliferative activity against human Bel7402 cells after 72 hrs by MTT assay; type: functional, cell-based; settings: Bel-7402, 72 h; in short: as §1

Row | Compound | IC50 (MCF7) [µM] | IC50 (PBMC) [µM] | IC50 (SGC-7901) [µM] | IC50 (Caco-2) [µM] | IC50 (HL-60) [µM] | IC50 (Bel-7402) [µM]
1 | CN1c2ccccc2C(=O)N2CCc3c(n(CCCCCCOC(=O)CCCCC4CCSS4)c4ccccc34)C21 (stereo not drawn) | 28 | > 100 | 35.7 | 4.88 | 3.49 | 22.1
2 | CN1c2ccccc2C(=O)N2CCc3c(n(CCCC(=O)OCCOc4ccc(-c5cc(=S)ss5)cc4)c4ccccc34)C21 (stereo not drawn) | 40.2 | > 100 | 47.4 | 4.18 | 1.03 | 45.2
3 | Oc1ccc(-c2cc(=S)ss2)cc1 | > 50 | > 100 | > 50 | 35.5 | 25.9 | > 50
4 | CN1c2ccccc2C(=O)N2CCc3c(n(CCCOCCCOC(=O)CCCCC4CCSS4)c4ccccc34)C21 (stereo not drawn) | 22.4 | > 100 | 31 | 5.14 | 9.38 | > 50
5 | CN1c2ccccc2C(=O)N2CCc3c(n(CCOC(=O)CCCCC4CCSS4)c4ccccc34)C21 (stereo not drawn) | 9.47 | > 100 | > 50 | 3.18 | 0.97 | 20.5
6 | CN1c2ccccc2C(=O)N2CCc3c(n(CCCCC(=O)OCCCOc4ccc(-c5cc(=S)ss5)cc4)c4ccccc34)C21 (stereo not drawn) | > 50 | > 100 | > 50 | 3.05 | 0.99 | 30.5
7 | CN1c2ccccc2C(=O)N2CCc3c(n(CC(=O)OCCCOc4ccc(-c5cc(=S)ss5)cc4)c4ccccc34)C21 (stereo not drawn) | 27.9 | > 100 | 24.7 | 5.1 | 2.74 | 34.2
8 | CN1c2ccccc2C(=O)N2CCc3c(n(CCCC(=O)OCCCCOc4ccc(-c5cc(=S)ss5)cc4)c4ccccc34)C21 (stereo not drawn) | 29.1 | > 100 | > 50 | 3.87 | 0.7 | 45
9 | CN1c2ccccc2C(=O)N2CCc3c(n(CC(=O)Oc4ccc(-c5cc(=S)ss5)cc4)c4ccccc34)C21 (stereo not drawn) | 47.5 | > 100 | 26.8 | 22.9 | > 50 | 25.8
10 | CN1c2ccccc2C(=O)N2CCc3c(n(CC(=O)OCCCCOc4ccc(-c5cc(=S)ss5)cc4)c4ccccc34)C21 (stereo not drawn) | > 50 | > 100 | > 50 | 4.34 | 0.83 | > 50
11 | CN1c2ccccc2C(=O)N2CCc3c(n(CCCOC(=O)CCCCC4CCSS4)c4ccccc34)C21 (stereo not drawn) | 39.7 | > 100 | > 50 | 2.84 | 2.09 | > 50
12 | CN1c2ccccc2C(=O)N2CCc3c(n(CCCC(=O)OCCCOc4ccc(-c5cc(=S)ss5)cc4)c4ccccc34)C21 (stereo not drawn) | > 50 | > 100 | > 50 | 2.81 | 1.04 | > 50
13 | CN1c2ccccc2C(=O)N2CCc3c([nH]c4ccccc34)C21 (stereo not drawn) | 28.5 | 21 | 6.93 | 2.73 | 1.36 | 1.19
14 | CN1c2ccccc2C(=O)N2CCc3c(n(CC(=O)OCCOc4ccc(-c5cc(=S)ss5)cc4)c4ccccc34)C21 (stereo not drawn) | 38.4 | > 100 | 32.9 | 6.35 | 1.92 | 26.8
15 | CN1c2ccccc2C(=O)N2CCc3c(n(CCCCC(=O)Oc4ccc(-c5cc(=S)ss5)cc4)c4ccccc34)C21 (stereo not drawn) | 48.7 | > 100 | 30.2 | 38.1 | > 50 | > 50
16 | CN1c2ccccc2C(=O)N2CCc3c(n(CCCCC(=O)OCCOc4ccc(-c5cc(=S)ss5)cc4)c4ccccc34)C21 (stereo not drawn) | 29.7 | > 100 | 43.6 | 4.22 | 2.09 | 41.4
17 | O=C(O)CCCCC1CCSS1 (stereo not drawn) [LIPOIC ACID, ALPHA] | > 50 | > 100 | > 50 | 14.3 | 16.4 | > 50
18 | O=c1[nH]cc(F)c(=O)[nH]1 [FLUOROURACIL] | 26.9 | – | 19.8 | 38.8 | 3.46 | 19
19 | CN1c2ccccc2C(=O)N2CCc3c(n(CCCC(=O)Oc4ccc(-c5cc(=S)ss5)cc4)c4ccccc34)C21 (stereo not drawn) | > 50 | > 100 | > 50 | 4.08 | 14.1 | > 50
